We go through six compounds from ChEMBL document CHEMBL3758162, “Synthesis, biological characterization and molecular modeling insights of spirochromanes as potent HDAC inhibitors” (Eur J Med Chem, 2016).

Series [1] in a line: Antiproliferative activity against human HCT116 cells assessed as cell viability after 72 hrs by CellTitre-Glo luminescent assay. It counts as functional, cell-based, HCT-116.
Series [2] addresses T1, CYP1A2 (Homo sapiens, UniProt P05177).
T1 sequence (P05177 whole entry): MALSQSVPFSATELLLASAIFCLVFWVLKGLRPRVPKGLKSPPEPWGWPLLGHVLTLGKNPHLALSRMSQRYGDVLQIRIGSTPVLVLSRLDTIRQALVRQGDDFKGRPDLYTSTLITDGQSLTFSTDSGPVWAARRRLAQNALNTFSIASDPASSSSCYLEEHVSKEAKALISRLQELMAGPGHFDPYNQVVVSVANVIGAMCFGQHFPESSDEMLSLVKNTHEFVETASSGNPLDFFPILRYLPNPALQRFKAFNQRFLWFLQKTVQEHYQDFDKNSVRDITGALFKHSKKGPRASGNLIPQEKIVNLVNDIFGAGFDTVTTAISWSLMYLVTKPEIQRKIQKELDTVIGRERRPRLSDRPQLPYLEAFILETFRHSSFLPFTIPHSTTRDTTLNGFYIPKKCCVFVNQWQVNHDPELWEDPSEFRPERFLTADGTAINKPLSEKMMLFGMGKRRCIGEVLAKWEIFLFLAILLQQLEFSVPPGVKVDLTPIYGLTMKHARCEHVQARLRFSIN
As to the kind of experiment: Inhibition of human CYP1A2 using 3-cyano-7-ethoxycoumarin as substrate at 10 uM after 15 mins by fluorimetric analysis. In kind it is ADME. As to conditions: probe 3-cyano-7-ethoxycoumarin. The procedure, abridged: (§1)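 Test compounds at 10 µM in potassium phosphate buffer pH 7.4 with NADPH regenerating system (final 1.3 mM NADP⁺, 3.3 mM glucose 6-phosphate, 0.4 U/ml G6PDH); reaction started at 37 °C by adding Supersomes isoenzyme plus substrate. Enzyme and substrate amounts: CYP1A2 0.5 pmol, 5 µM CEC; CYP2C19 0.5 pmol, 25 µM CEC; CYP3A4 1 pmol, 50 µM BFC; CYP2D6 1.5 pmol, 1.5 µM AMMC. Stopped with acetonitrile/Tris base; fluorescence read; % inhibition versus enzyme without inhibitor; n≥2, mean.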

Series [3] has as its target CYP2D6 (Homo sapiens, UniProt P10635). Put plainly: Inhibition of human CYP2D6 using 3-[2-(N,N-diethyl-N-methylamino)ethyl]-7-methoxy-4-methylcoumarin as substrate at 10 uM after 30 mins by fluorimetric analysis. It counts as ADME. In short, it runs like this:
as §1

Series [4] in a line: (§2) Metabolic stability in human liver microsomes assessed as compound remaining at 1 uM preincubated for 10 mins measured after 30 mins by LC-MS/MS analysis. The settings on record: liver microsomes, read-out: Stability. It counts as ADME. In short, it runs like this:
(§3)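 Compound at 1 µM pre-incubated 10 min at 37 °C in potassium phosphate buffer pH 7.4 with 0.5 mg/mL mouse or human hepatic microsomes. Parent quantified by LC-MS/MS (ESI+, MRM, verapamil internal standard). % remaining = peak area at 30 min / area at 0 min × 100; n≥2, mean.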

In series [5] the target is CYP2C19 (Homo sapiens, UniProt P33261). Put plainly: Inhibition of human CYP2C19 using 3-cyano-7-ethoxycoumarin as substrate at 10 uM after 30 mins by fluorimetric analysis. It counts as ADME. As to conditions: probe 3-cyano-7-ethoxycoumarin. In short, it runs like this:
as §1

Series [6] concerns the target Histone deacetylase. Put plainly: Inhibition of HDAC in human HeLa cells nuclear extract using Fluor de lys as substrate after 15 mins by fluorometric analysis. In kind it is cell-based.
The subject of series [7] is A549. Put plainly: Antiproliferative activity against human A549 cells assessed as cell viability after 72 hrs by CellTitre-Glo luminescent assay. It counts as functional, cell-based.
Series [8] deals with CYP3A4 (Homo sapiens, UniProt P08684). As to the kind of experiment: Inhibition of human CYP3A4 using 7-benzyloxy-4-(trifluoromethyl)-coumarin as substrate at 10 uM after 30 mins by fluorimetric analysis. It counts as ADME. The settings on record: probe 7-benzyloxy-4-(trifluoromethyl)-coumarin. The procedure, abridged: as §1
The nature of series [9]: Metabolic stability in mouse liver microsomes assessed as compound remaining at 1 uM preincubated for 10 mins measured after 30 mins by LC-MS/MS analysis. It counts as ADME. The settings on record: for remaining at 0.5 h, 1 µM: liver microsomes, read-out: Stability. In short, it runs like this: as §3
The nature of series [10]: Solubility of the compound at pH 4.5. As to conditions: buffer. It counts as physicochemical.
Series [11] concerns K562. Put plainly: Antiproliferative activity against human K562 cells assessed as cell viability after 72 hrs by CellTitre-Glo luminescent assay. In kind it is functional, cell-based.
Series [12] concerns the target T2, Protein deacetylase HDAC6 (Homo sapiens, UniProt Q9UBN7).
T2 sequence (Q9UBN7 whole entry): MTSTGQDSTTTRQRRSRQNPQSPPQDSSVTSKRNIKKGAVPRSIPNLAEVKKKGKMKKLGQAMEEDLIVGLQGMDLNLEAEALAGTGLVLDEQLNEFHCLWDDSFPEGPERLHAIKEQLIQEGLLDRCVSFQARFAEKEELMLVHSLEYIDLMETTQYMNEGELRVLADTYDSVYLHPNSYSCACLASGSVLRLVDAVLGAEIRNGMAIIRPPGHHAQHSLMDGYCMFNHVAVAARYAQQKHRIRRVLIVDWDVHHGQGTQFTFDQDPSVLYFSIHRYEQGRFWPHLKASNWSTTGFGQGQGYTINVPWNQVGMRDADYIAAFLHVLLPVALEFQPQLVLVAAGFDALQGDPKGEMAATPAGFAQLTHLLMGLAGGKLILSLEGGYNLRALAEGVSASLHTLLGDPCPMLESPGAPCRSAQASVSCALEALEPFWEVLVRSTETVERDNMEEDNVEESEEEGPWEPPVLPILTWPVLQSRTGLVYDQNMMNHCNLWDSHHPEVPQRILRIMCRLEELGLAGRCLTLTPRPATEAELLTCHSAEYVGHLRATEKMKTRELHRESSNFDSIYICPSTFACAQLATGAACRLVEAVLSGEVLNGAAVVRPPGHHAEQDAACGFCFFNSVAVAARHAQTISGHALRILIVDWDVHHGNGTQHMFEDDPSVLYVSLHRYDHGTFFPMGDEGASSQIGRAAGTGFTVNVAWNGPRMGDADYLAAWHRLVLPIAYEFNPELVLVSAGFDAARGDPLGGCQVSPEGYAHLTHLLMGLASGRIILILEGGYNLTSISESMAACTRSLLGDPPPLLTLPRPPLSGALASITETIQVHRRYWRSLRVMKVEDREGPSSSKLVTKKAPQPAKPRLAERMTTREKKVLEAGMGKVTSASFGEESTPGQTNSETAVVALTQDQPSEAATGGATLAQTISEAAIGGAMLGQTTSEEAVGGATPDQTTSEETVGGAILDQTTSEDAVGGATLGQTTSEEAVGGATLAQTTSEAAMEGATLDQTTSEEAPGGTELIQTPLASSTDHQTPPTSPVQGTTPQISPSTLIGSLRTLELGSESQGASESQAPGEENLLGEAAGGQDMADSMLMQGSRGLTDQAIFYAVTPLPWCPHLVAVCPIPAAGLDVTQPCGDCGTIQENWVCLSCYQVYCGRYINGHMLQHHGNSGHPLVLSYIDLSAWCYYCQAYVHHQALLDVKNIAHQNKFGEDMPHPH
As to the kind of experiment: Inhibition of HDAC6 (unknown origin).

In series [13] the target is Histone deacetylase 3 (Homo sapiens, UniProt O15379). As to the kind of experiment: Inhibition of HDAC3 (unknown origin).
Series [14] has as its target Histone deacetylase 2 (Homo sapiens, UniProt Q92769). As to the kind of experiment: Inhibition of HDAC2 (unknown origin).
In series [15] the test system is Liver microsome. The series is described as §2. It counts as ADME. As to conditions: microsomes, 0.5 h, 1 µM. In short, it runs like this: as §3

Structures are written as SMILES.

Sequence of CYP2D6 (P10635 whole entry): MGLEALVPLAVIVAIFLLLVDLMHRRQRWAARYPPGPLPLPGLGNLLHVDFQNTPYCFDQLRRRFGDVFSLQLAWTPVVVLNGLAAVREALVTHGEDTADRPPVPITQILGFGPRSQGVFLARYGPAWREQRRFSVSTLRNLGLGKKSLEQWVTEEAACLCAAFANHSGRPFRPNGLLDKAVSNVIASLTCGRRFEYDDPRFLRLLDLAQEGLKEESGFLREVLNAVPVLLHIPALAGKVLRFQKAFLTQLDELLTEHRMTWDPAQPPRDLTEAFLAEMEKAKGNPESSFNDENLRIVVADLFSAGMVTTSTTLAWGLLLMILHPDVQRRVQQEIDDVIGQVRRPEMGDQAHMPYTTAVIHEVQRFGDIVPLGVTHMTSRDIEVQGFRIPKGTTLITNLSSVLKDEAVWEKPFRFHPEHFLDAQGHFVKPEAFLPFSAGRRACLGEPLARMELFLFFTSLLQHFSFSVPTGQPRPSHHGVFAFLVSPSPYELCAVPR
Sequence of CYP2C19 (P33261 whole entry): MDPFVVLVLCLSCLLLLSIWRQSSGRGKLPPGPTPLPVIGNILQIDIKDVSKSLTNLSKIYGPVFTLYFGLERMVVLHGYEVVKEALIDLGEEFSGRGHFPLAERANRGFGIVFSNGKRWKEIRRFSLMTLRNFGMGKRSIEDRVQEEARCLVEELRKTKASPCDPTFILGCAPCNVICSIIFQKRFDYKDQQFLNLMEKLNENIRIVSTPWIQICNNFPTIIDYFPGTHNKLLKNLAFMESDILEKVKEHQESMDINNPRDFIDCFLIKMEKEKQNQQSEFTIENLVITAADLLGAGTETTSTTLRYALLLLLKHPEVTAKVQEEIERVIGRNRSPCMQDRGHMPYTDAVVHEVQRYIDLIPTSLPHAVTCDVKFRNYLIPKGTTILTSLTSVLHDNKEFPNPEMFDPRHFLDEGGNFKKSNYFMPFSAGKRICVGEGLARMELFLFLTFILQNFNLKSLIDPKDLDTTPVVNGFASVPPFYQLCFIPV
Sequence of CYP3A4 (P08684 whole entry): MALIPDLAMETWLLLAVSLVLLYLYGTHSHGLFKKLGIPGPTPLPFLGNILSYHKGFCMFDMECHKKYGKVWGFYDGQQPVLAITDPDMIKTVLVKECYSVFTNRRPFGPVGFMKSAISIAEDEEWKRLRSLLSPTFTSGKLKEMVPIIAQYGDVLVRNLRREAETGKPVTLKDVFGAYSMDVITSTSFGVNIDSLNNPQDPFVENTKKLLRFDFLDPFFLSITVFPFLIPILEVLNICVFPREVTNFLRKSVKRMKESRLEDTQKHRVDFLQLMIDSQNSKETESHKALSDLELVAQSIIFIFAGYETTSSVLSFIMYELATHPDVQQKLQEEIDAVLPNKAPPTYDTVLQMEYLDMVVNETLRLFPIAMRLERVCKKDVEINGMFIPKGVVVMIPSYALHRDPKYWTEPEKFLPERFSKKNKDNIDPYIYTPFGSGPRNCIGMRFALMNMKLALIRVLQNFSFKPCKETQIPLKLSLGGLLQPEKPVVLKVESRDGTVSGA
Sequence of Histone deacetylase 3 (O15379 whole entry): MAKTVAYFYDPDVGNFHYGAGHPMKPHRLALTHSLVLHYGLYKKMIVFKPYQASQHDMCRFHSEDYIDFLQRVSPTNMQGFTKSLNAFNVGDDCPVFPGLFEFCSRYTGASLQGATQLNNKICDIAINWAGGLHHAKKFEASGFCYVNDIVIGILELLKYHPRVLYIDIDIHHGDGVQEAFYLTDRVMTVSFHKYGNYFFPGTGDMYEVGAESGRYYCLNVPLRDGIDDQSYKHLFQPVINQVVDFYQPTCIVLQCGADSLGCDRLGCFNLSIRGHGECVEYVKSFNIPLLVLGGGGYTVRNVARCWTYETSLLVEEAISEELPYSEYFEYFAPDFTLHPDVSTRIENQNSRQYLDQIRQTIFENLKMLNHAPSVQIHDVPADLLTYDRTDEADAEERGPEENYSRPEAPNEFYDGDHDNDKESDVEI
Sequence of Histone deacetylase 2 (Q92769 whole entry): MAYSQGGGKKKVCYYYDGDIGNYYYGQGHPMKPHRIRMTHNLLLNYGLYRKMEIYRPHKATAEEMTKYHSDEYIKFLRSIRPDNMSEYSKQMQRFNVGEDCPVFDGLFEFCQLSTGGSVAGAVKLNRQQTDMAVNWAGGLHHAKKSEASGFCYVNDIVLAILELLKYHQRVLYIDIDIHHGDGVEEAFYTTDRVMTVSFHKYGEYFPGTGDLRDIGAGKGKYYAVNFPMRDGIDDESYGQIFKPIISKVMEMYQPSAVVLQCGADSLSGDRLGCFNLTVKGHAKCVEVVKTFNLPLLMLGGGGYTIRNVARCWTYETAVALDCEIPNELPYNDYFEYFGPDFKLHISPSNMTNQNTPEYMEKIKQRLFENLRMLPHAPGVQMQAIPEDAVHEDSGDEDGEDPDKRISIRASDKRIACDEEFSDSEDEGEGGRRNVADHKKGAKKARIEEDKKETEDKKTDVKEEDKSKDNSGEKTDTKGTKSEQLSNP

Turning to `CN1CCCC2(CC1)CC(=O)c1cc(/C=C/C(=O)NO)ccc1O2` (racemic), the 50% inhibitory concentration (IC50) in [1] (Homo sapiens, HCT-116, 72 h) was 98 nM; in series [6] it was 114 nM; in series [7] (Homo sapiens, A549, 72 h), 534 nM; in series [11] (Homo sapiens, K562, 72 h), 329 nM. This compound showed an inhibition at 0.25 h, 10 µM in series [2] of 5%. Besides, the inhibition at 0.5 h, 10 µM in series [3] was 5%; in series [5], 9%; in series [8], 12%. For the same compound, the remaining at 0.5 h, 1 µM in series [4] came to 79%; in series [9], 62%. The solubility in [10] was > 500 µM.

Regarding `O=C(/C=C/c1ccc2c(c1)C(=O)CC1(CCN(CCc3ccccc3)C1)O2)NO` (racemic), the IC50 in series [1] (Homo sapiens, HCT-116, 72 h) amounted to 43 nM; in series [6] it was 27 nM; in series [7] (Homo sapiens, A549, 72 h) it was 272 nM; in series [11] (Homo sapiens, K562, 72 h) it was 102 nM. The compound further showed an inhibition at 0.25 h, 10 µM in series [2] of 5%. Besides, the figures for the inhibition at 0.5 h, 10 µM in [3], in [5] and in [8] were 41%, 59% and 64%, respectively. Further, the remaining at 0.5 h, 1 µM in [4] and in series [9] was 31% in each case. The solubility in series [10] is > 500 µM.

With `O=C(/C=C/c1ccc2c(c1)C(=O)CC1(CCCN(Cc3ccccc3)CC1)O2)NO` (racemic), the 50% inhibitory concentration (IC50) came to 47 nM in series [1] (Homo sapiens, HCT-116, 72 h); 151 nM in series [12]; 30 nM in series [13]; 72 nM in [14]; 73 nM in series [6]; 371 nM in [7] (Homo sapiens, A549, 72 h). The concentration for half-maximal inhibition (IC50) in series [11] (Homo sapiens, K562, 72 h) stood at 162 nM. The remaining at 0.5 h, 1 µM in series [4] worked out at 19%; in [9], 25%.

Regarding `O=C(/C=C/c1ccc2c(c1)C(=O)CC1(CCN(Cc3ccccc3)C1)O2)NO` (single isomer, unassigned; (-)), the concentration for half-maximal inhibition (IC50) worked out at 66 nM in [1] (hct-116), 26 nM in series [6], 332 nM in series [7] (a549) and 119 nM in series [11] (k562). In addition, the Stability came to 23% in series [15] and 19% in series [9] (microsomes, 0.5 h, 1 µM).

Regarding `O=C(/C=C/c1ccc2c(c1)C(=O)CC1(CCN(Cc3ccccc3)C1)O2)NO` (stereo in doubt; 32j), the IC50 came out at 71 nM in series [1] (hct-116), 37 nM in [6], 303 nM in [7] (a549) and 130 nM in series [11] (k562). The Stability in [15] stood at 11%.

`O=C(CCCCCCC(=O)Nc1ccccc1)NO` [VORINOSTAT] gave an inhibition at 0.25 h, 10 µM in [2] of 25%. For the same compound, the figures for the inhibition at 0.5 h, 10 µM in series [3], in series [5] and in series [8] were 25%, 69% and 35%, respectively. The remaining at 0.5 h, 1 µM in series [4] amounted to 93%; in series [9], 82%.
